Laboratory results taken from ChEMBL document CHEMBL1123191, “Allergenic alpha-methylene-gamma-butyrolactones. Study of the capacity of beta-acetoxy- and beta-hydroxy-alpha-methylene-gamma-butyrolactones to induce allergic contact dermatitis in guinea pigs” (1986).

Assays:
[1] = species on record: Cavia porcellus; experiment: Compound was measured for open epicutaneous test on sensitized guinea pig after sensitization of compound (4-Hydroxy-3-methylene-1-oxa-spiro[4.5]decan-2-one); assay type: functional
How it was run: (§1)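 Female Albino Himalayan spotted guinea pigs (300-500 g) sensitized by FCAT: hapten emulsified in Freund's complete adjuvant, 0.1 mL intradermal in shaved nuchal region, three injections on alternate days. After 2-week rest, 25 μL of 2% lactone in CH2Cl2 (others at same molar concentration) applied to 2-cm² area of shaved flank. Read at 24 h, scale 0-3.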

[2] = species on record: Cavia porcellus; experiment: Compound was measured for open epicutaneous test on sensitized guinea pig after sensitization of compound (Acetic acid 4-methylene-5-oxo-tetrahydro-furan-3-yl ester); assay type: functional; how it was run: as §1
[3] = species on record: Cavia porcellus; experiment: Compound was measured for open epicutaneous test on sensitized guinea pig after sensitization of compound itself; assay type: functional; how it was run: as §1
[4] = species on record: Cavia porcellus; experiment: Compound was measured for open epicutaneous test on sensitized guinea pig after sensitization of compound (4-Hydroxy-3-methylene-dihydro-furan-2-one); assay type: functional; how it was run: as §1
[5] = species on record: Cavia porcellus; experiment: Compound was measured for open epicutaneous test on sensitized guinea pig after sensitization of compound (Acetic acid 3-methylene-2-oxo-1-oxa-spiro[4.5]dec-4-yl ester); assay type: functional; how it was run: as §1
[6] = species on record: Cavia porcellus; experiment: Compound was measured for open epicutaneous test on sensitized guinea pig after sensitization of compound (3-Methylene-1-oxa-spiro[4.5]decan-2-one); assay type: functional; how it was run: as §1
[7] = species on record: Cavia porcellus; experiment: Compound was measured for open epicutaneous test on sensitized guinea pig after sensitization of compound (4-Hydroxy-3-methylene-dihydro-furan-2-one) average skin reaction; assay type: functional; how it was run: as §1
[8] = species on record: Cavia porcellus; experiment: Compound was measured for open epicutaneous test on sensitized guinea pig after sensitization of compound (3-Methylene-1-oxa-spiro[4.5]decan-2-one) average skin reaction.; assay type: functional; how it was run: as §1
[9] = species on record: Cavia porcellus; experiment: Compound was measured for open epicutaneous test on sensitized guinea pig after sensitization of compound 1a
[10] = species on record: Cavia porcellus; experiment: Compound was measured for open epicutaneous test on sensitized guinea pig after sensitization of compound (4-Hydroxy-3-methylene-1-oxa-spiro[4.5]decan-2-one). average skin reaction.; assay type: functional; how it was run: as §1
[11] = species on record: Cavia porcellus; experiment: Compound was measured for open epicutaneous test on sensitized guinea pig after sensitization of compound (Acetic acid 4-methylene-5-oxo-tetrahydro-furan-3-yl ester) average skin reaction; assay type: functional; how it was run: as §1

Row | SMILES | Sensitized animals [1] | Sensitized animals [2] | Sensitized animals [3] | Sensitized animals [4] | Sensitized animals [5] | Sensitized animals [6] | Average skin reaction [5] | Average skin reaction [7] | Average skin reaction [8] | Average skin reaction [9] | Average skin reaction [10] | Average skin reaction [11]
1 | C=C1C(=O)OC[C@@H]1O | 0 | 6 | 6 | 6 | 0 | 0 |  |  |  |  |  | 
2 | C=C1C(=O)OC2(CCCCC2)[C@@H]1OC(C)=O | 6 | 0 | 6 | 0 | 6 | 6 | 3 | 0 | 1.7 | 0 | 1.8 | 0
3 | C=C1C(=O)OC2(CCCCC2)[C@@H]1O | 6 | 0 | 0 | 0 | 6 | 6 | 0.5 | 0 | 0.4 | 0 | 0.7 | 0
4 | C=C1C(=O)OC[C@@H]1OC(C)=O | 0 | 6 | 6 | 4 | 0 | 0 | 0 | 0.3 | 0 | 0.4 | 0 | 0.8
5 | C=C1CC2(CCCCC2)OC1=O | 6 | 0 | 0 | 0 | 6 | 6 | 0.8 | 0 | 1.2 | 0 | 1.7 | 0
6 | C=C1CCOC1=O [TULIPALINE A] | 0 | 6 | 6 | 6 | 0 | 0 | 0 | 1.1 | 0 | 2 | 0 | 1.1
